# Screens from PubChem BioAssay.
# NOD2 RIPK2 PPI – NOD2-RIPK2 protein interaction inhibition; O43353; CHO BLA complementation NOD2-RIPK2, CCF4 ratio; inhibition, % at 4.98 µM; 0.38% of 360,000 active; in the data active means inhibition above about 21%;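 further: 0% = vehicle only and 100% = reference blocker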
# TLR9-MyD88 inh – TLR9-MyD88 interaction inhibition. Q9NR96+Q99836. 0.21% of 340,000 active. CHO BLA complementation TLR9-MyD88, CCF4 FRET ratio. inhibition, % at 4.98 µM. AID 504734;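 active means inhibition above the mean over all tested compounds plus 3 SD, cut at about 21% in these data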;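 further: 0% = DMSO only wells and 100% = clavulanate BLA inhibitor control wells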
# Target sequence (Q99836 whole entry, looked up): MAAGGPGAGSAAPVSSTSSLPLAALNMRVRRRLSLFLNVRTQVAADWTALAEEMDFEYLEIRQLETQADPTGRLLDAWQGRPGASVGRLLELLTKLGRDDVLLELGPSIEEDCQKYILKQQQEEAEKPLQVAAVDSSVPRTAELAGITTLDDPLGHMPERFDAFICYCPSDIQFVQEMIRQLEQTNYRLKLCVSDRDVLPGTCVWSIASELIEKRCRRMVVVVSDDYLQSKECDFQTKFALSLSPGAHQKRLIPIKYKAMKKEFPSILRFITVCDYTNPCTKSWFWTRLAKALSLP
# Target sequence (Q9NR96 whole entry, looked up): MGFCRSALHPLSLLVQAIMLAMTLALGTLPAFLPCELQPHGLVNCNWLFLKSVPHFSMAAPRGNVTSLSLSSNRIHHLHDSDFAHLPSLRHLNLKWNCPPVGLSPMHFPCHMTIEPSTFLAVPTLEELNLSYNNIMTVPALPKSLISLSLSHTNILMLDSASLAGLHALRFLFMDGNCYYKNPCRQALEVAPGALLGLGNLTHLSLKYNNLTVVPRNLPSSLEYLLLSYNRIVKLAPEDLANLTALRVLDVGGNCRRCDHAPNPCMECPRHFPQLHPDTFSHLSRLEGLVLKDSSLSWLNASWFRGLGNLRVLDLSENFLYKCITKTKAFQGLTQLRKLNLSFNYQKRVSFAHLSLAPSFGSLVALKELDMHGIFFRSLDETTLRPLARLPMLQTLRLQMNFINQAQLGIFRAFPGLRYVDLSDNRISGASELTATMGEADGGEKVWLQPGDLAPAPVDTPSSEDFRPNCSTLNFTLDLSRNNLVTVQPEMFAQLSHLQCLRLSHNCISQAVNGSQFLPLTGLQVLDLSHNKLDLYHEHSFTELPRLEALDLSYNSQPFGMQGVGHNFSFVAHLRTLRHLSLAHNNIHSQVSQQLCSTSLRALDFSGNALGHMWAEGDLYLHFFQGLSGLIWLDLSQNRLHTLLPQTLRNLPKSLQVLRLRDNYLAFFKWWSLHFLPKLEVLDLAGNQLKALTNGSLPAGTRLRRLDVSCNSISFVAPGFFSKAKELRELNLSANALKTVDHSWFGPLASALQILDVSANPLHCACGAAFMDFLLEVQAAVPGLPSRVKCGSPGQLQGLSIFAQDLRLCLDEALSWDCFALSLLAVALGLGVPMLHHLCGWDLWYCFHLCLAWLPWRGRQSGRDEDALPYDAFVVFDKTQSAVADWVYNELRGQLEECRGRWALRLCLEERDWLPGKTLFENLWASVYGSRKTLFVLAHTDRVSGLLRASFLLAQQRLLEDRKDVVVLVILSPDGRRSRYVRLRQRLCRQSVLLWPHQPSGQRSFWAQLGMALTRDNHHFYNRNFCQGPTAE
# CHOP UPR activ – apoptotic UPR (CHOP) activation; activation, % at 10 µM; 0.34% of 330,000 active; CHO-CHOP luciferase reporter, luminescence; percent of tunicamycin response over DMSO baseline; AID 449763;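 active means at 10 µM dose, activation of 40% or more, normalized to positive control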;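 further: 100% = tunicamycin at 10 µg/mL and 0% = DMSO alone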
#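 System: CHO-CHOP luciferase reporter cell line; amount: 500 cells/well; buffer or medium: F12 medium containing 10% fetal bovine serum; incubation: 6 h compound exposure at 37 °C after overnight seeding; measured by: luciferase luminescence after 10 min with Steady-Glo reagent; evaluation: % reporter activation, DMSO baseline versus tunicamycin full activation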
# UPR XBP1 act – activators of adaptive arm of unfolded protein response (XBP1); CHO-XBP1 luciferase reporter, IRE1-XBP1 UPR activation, luminescence; percent of tunicamycin response, DMSO as zero; 0.33% of 330,000 active; AID 463104; activation, % at 20 µM;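 active means versus positive control, 20 µM dose yields 30% or more activation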;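 further: 100% = tunicamycin at 10 µg/mL and 0% = DMSO only wells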
#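 Material: CHO cell line with stable XBP1 luciferase reporter; schedule: 16-18 h cell attachment at 37 °C, then 6 h compound exposure; signal: glow luminescence from Steady-Glo reagent; medium: serum-containing F12 medium, 10% FBS; benchmarks: tunicamycin 10 µg/mL and vehicle-only wells; read-out: percent activation relative to tunicamycin reference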
# CHOP inhibitor – blocks CHOP induction under ER stress | inhibition, % at 10 µM | 3.8% of 220,000 active | CHO-K1 CHOP-promoter luciferase, tunicamycin-induced, 15-18 h | AID 2732;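 active means compounds that reduced the stress-induced luciferase reporter signal by more than about 70% of percent inhibition, limit read from the data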;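 further: 0% = tunicamycin plus vehicle and 100% = wells without tunicamycin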
# TLR4-MyD88 BLA – TLR4-MyD88 interaction inhibition in cells; O00206+Q99836; HeLa CL3-4 TLR4/MyD88 BLA complementation, FRET ratio; inhibition, % at 8.4 µM; 0.18% of 200,000 active; AID 861; in the data active means inhibition above about 25%;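 further: 0% = vehicle and 100% = reference inhibitor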
# UPR XBP1 confirm – confirmation of adaptive unfolded protein response (XBP1) activators; shares compounds with UPR XBP1 act; CHO-XBP1 IRE1-XBP1 luciferase reporter, luminescence; activation, % at 20 µM; 63% of 1,000 active; AID 485299;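 active means reporter signal at least 30% of the positive control's activation in two or more of four replicate wells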;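 further: plate controls were DMSO negative control for no effect and tunicamycin 10 µg/mL positive control for full effect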
# An asterisk follows results filed as active; nt = no result given. This excerpt belongs to a sample that is enriched for hits.
SMILES,NOD2 RIPK2 PPI,TLR9-MyD88 inh,CHOP UPR activ,UPR XBP1 act,CHOP inhibitor,TLR4-MyD88 BLA,UPR XBP1 confirm
O=c1[nH]c(=S)[nH]c2c1[C@H](C1CC1)O[C@H](CCc1ccccc1)C2,1,nt,nt,nt,nt,nt,nt
CCc1ccccc1NC(=O)C(CC)Sc1nc2cc3c(cc2c(=O)n1Cc1ccco1)OCO3 (configuration not stated),-10,1,5,95*,28,-1,193*
COc1ccc(C(=O)Oc2ccc(C(=S)N3CCOCC3)cc2)cc1,-6,-9,-1,10,-6,-12,nt
CC(C)(C)C(=O)NC(=S)Nc1cc(C(F)(F)F)ccc1N1CCOCC1,-10,-2,0,1,47,-10,nt
CC(C)(C)NC(=O)C(c1cccc2ccccc12)n1c(=O)c(-c2ccco2)nc2ccccc21 (configuration not stated),14,nt,nt,nt,nt,nt,nt
N#CCC(=O)N/N=C/c1cn(Cc2cccc3ccccc23)c2ccccc12,9,7,8,130*,21,nt,103*
CC(=O)c1cccc(NC(=S)N2CCN(CCN3C(=O)c4cccc5cccc(c45)C3=O)CC2)c1,3,5,36,159*,-12,9,-1
NC(=S)N/N=C/c1ccc(C23CC4CC(CC(C4)C2)C3)cc1,nt,nt,33,60*,nt,nt,64*
O=C(CCl)Nc1ccccc1Sc1ccc(Cl)cc1,0,-1,25,45*,-26,-4,7
Cn1c(=O)c2c(nc(N3CCCCC3)n2C)n(C)c1=O,-5,-8,-3,52*,-26,-5,0
CC(C)(C)n1nnnc1C(c1ccccc1)N1CCN(CCN2CCOCC2)CC1 (configuration not stated),-2,nt,nt,nt,nt,nt,nt
N#C/C(=C\c1ccc(N2CCCC2)c([N+](=O)[O-])c1)c1nc2ccccc2[nH]1,8,11,6,111*,67,2,71*
CC1CCC(C(C)C)C(OC(=O)Cn2c(-c3ccc(Cl)cc3)[n+](C)c3ccccc32)C1 (configuration not stated),1,6,9,87*,25,nt,86*
N#CCn1c(Cc2ccccc2)nc2ccccc2c1=O,15,-7,1,32*,nt,nt,0
CCOC(=O)c1c(NC(=O)CSc2nnc3c(n2)[nH]c2ccc(F)cc23)sc(C(C)=O)c1C,-6,-10,15,62*,3,-2,51*
CCC(=O)Nc1cc(-c2cc3ccccc3oc2=O)ccc1OC,5,8,0,-1,3,1,nt
Cc1sc2ncnc(N3CCCCC3)c2c1C,-4,-7,-1,1,23,3,nt
O=C(Cn1cnc2cc([N+](=O)[O-])ccc2c1=O)Nc1ccc(Br)cc1,6,2,0,-2,6,nt,nt
COc1cc(/C=N/NC(=O)NC23CC4CC(CC(C4)C2)C3)ccc1O,-4,3,0,44*,nt,nt,24
Cc1ccc2c(c1)[nH]c1c(=O)n(CCN3CCNCC3)cnc12,-1,-3,nt,nt,67,-2,nt
COc1ccc(C(C(=O)NC2CCCC2)N(C(=O)c2snc(-c3ccc(F)cc3)c2N)c2cccc(F)c2)cc1 (configuration not stated),1,-5,14,37*,48,3,16
CCc1ccc(/C=N/NC(=O)c2cc(C3CC3)nc3ccc(Br)cc23)s1,-2,-3,-1,5,62,-6,nt
COc1ccc(-c2cc(-c3ccc(OC)cc3)nc(-c3ccc4c(c3)NC(=O)CO4)c2)cc1,1,-4,1,38*,12,3,15
COc1ccc(-c2csc(NC(=S)NC(=O)/C=C/c3ccccc3)n2)cc1Br,nt,nt,5,160*,-22,nt,250*
O=C(COC(=O)c1cc(=O)[nH]c2ccc(Br)cc12)c1ccccc1,7,-5,-1,2,70,0,nt
SMILES,NOD2 RIPK2 PPI,TLR9-MyD88 inh,CHOP UPR activ,UPR XBP1 act,CHOP inhibitor,TLR4-MyD88 BLA,UPR XBP1 confirm
O=C(Nc1ccc(Oc2ccc(NC(=O)Nc3ccccc3Cl)cc2)cc1)Nc1ccccc1Cl,-5,-1,15,44*,94*,nt,54*
Cc1ccc(NC(=O)c2c(C(=O)Nc3ccccc3)sc3nc(C)cc(=O)n23)cc1,-17,0,0,3,39,-3,nt
COc1ccc(C(=O)O/N=C/c2c(C(F)(F)F)nn(C)c2SCc2ccccc2Cl)cc1,-6,2,15,62*,8,-3,83*
COc1ccc(CNC(=O)Cn2nc(C(F)(F)F)c(Br)c2C)cc1,-4,-4,1,-4,nt,nt,nt
O=C(Nc1ccc2oc(-c3ccccc3Cl)nc2c1)c1cncc(Br)c1,-10,-1,4,32*,71*,1,80*
COc1ccc(NC(=O)COC(=O)CCCOc2ccc(Cl)cc2Cl)cc1,1,-9,1,75*,33,0,-1
Cc1ccc(N2C(=O)CC(Nc3ccccc3)C2=O)cc1 (configuration not stated),-12,7,-2,2,1,-3,nt
N#Cc1ccc(-c2ccc(F)cc2)nc1Oc1ccc(Cl)c(Cl)c1,-47,-5,26,38*,31,4,6
CN1CCN(c2ccccc2NC(=O)c2ccc(OCc3ccccc3)cc2)CC1,11,-17,-1,1,65,1,nt
C=CCN1[C@H](COCc2ccccc2)C=CS1(=O)=O,-6,nt,nt,nt,nt,nt,nt
O=C(Nc1cccc2ccccc12)c1ccc(Br)o1,0,-1,nt,nt,-4,5,nt
CCOC(=O)C1=NOC2(C1)C(=O)Nc1c(Cl)cccc12 (configuration not stated),-3,nt,nt,nt,nt,nt,nt
Nc1nc(Nc2ccc(Cl)cc2)nc2ccccc12,-1,2,24,33*,64,8,25
CCCCCCCCCCOC(=O)Cn1c(COc2ccc(OC)cc2)[n+](C)c2ccccc21,5,-6,12,66*,nt,nt,44*
Cc1ccc(O)c(NC(=S)NC(=O)Cc2ccc(Cl)cc2)c1,5,-1,-1,52*,nt,nt,86*
O=C(NCc1ccco1)c1ccc(Cn2c(=O)c3ccccc3n(Cc3cccc(Cl)c3)c2=O)cc1,-4,-4,4,1,18,15,nt
O=C(Cc1ccccc1)c1c[nH]c(C(=O)C(Cl)(Cl)Cl)c1,4,-3,7,39*,nt,nt,49*
CCN(CC)S(=O)(=O)c1ccc(C(=O)NC(=S)N2CCN(c3ccccc3O)CC2)cc1,6,-4,nt,nt,nt,nt,nt
